From paper PMC6531046 (Bioorganic & medicinal chemistry, 2019)
Entries after “also recorded” stand apart in the source; their conditions may differ.

Experiments:
[1] = test system: T. b. brucei Lister 427 cells; assay: T. brucei cell viability analysis; assay type: cell-based, Trypanosoma brucei brucei; conditions: IC50 mammalian cells / IC50 T. brucei
In short: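 Index is mammalian-cell IC50 divided by T. brucei IC50. Parasite arm: bloodstream-form Lister 427 in HMI-9/10% FBS, 37°C, 7.5% CO2; 5,000 cells, compound with 0.1% DMSO, 48 h; MTS 3 h, A490. Mammalian arm: HEK293 or RAW264.7 in RPMI1640/10% FBS, 3000 cells seeded 24 h, compound 48 h; MTT 3 h, A570. Quadruplicates normalized, dose–response fitted.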

tubulin = tubulin (Trypanosoma brucei rhodesiense, UniProt P04106+P04107); assay: Tubulin polymerization in T. brucei cells; assay type: cell-based; conditions: 12 h treatment, different doses, western blot vs DMSO
Sequence of tubulin (P04107 whole entry): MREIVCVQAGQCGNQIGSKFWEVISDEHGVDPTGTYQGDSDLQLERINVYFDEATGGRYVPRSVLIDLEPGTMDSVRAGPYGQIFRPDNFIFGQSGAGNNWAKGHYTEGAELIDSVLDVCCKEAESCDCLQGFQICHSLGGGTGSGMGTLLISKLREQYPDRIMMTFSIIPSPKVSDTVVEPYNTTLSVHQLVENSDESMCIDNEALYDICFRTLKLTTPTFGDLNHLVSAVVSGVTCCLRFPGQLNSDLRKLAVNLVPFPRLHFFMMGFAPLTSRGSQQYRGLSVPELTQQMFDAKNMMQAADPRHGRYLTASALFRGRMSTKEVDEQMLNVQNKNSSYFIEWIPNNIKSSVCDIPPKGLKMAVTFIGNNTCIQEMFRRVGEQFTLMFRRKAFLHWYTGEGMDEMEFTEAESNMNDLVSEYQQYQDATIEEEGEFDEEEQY
Sequence of tubulin (P04106 whole entry): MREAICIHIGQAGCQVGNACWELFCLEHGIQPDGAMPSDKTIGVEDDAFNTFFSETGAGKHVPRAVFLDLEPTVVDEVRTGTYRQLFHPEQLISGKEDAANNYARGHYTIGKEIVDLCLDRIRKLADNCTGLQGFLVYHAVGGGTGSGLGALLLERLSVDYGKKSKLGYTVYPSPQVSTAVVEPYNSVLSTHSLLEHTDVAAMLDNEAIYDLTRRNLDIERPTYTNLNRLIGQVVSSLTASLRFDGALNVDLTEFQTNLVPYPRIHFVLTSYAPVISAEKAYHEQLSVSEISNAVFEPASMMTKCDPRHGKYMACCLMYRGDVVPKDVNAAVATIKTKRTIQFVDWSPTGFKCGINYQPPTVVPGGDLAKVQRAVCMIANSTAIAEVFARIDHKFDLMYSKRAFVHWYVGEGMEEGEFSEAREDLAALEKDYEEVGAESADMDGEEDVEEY
In short: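 Bloodstream-form T. b. brucei Lister 427 (HMI-9, 10% FBS, 37°C, 7.5% CO2) treated 12 h with varying doses in 0.5% DMSO; washed in TDB with protease inhibitors, lysed 5 min at 4°C in Pipes pH 6.8/EGTA/MgCl2/0.15% Triton X-100/glycerol; 15,000 g 30 min spin separated soluble (non-polymerized) supernatant from pellet, RIPA-boiled (polymerized). Equal cell-equivalent fractions blotted with anti-tubulin antibody.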

[2] = test system: T. b. brucei Lister 427 cells; conditions: earlier study, cited from earlier work

| Compound | selectivity index (mammalian cell line not given) [1] | effect on tubulin polymerization in T. brucei cells (tubulin) | selectivity index ([2]; IC50 human cell growth / IC50 T. brucei cell growth) | IC50 to inhibit trypanosomal cell proliferation [2] |
| --- | --- | --- | --- | --- |
| Cc1cc(NC(=O)c2cc(C(F)(F)F)cc(C(F)(F)F)c2)ccc1NS(C)(=O)=O [Compound 5, N-(4-(Methylsulfonamido)-3-Methylphenyl)-3,5-Bis(Trifluoromethyl)Benzamide] | above 50 | profound effect on tubulin function; also recorded: decreased the amount of polymerized tubulin in a dose-dependent manner; also recorded: inhibit the tubulin polymerization in T. brucei cells | – | – |
| Cc1cc(NC(=O)c2cc(C(F)(F)F)cc(C(F)(F)F)c2)ccc1NS(=O)(=O)C(F)(F)F [Compound 15, N-(3-Methyl-4-Trifluoromethanesulfonylamino-Phenyl)-3,5-Bis-Trifluoromethyl-Benzamide] | – | – | around 7000 | 70 nM |
| CCS(=O)(=O)Nc1ccc(NC(=O)c2ccc(Cl)c([N+](=O)[O-])c2)cc1Cl [Compound 39, 4-Chloro-N-(3-Chloro-4-(Ethylsulfonamido)-Phenyl)-3-Nitrobenzamide] | below 50 | – | – | – |
| CCS(=O)(=O)Nc1ccc(NC(=O)c2cc(C(F)(F)F)cc(C(F)(F)F)c2)cc1Cl [Compound 40, N-(3-Chloro-4-(Ethylsulfonamido)Phenyl)-3,5-Bis(Trifluoromethyl)Benzamide] | below 50 | – | – | – |
| N#Cc1ccc(C(=O)Nc2ccc(NS(=O)(=O)C(F)(F)F)c(F)c2)cc1 [Compound 57, 4-Cyano-N-(3-Fluoro-4-(Trifluoromethylsulfonamido)Phenyl)Benzamide] | – | decreased the amount of polymerized tubulin in a dose-dependent manner; also recorded: inhibit the tubulin polymerization in T. brucei cells | – | – |
